Screens (PubChem BioAssay)
mIAP act = activators of mouse IAP, primary screen, biochemical, luminescence, uHTS. muIAP, CDP-Star luminescence, 30 min; hits give high values; 1 = vehicle-only enzyme signal, 0 = enzyme-free wells. activation factor at 10 µM. 330,000 tested, 0.24% active. intestinal alkaline phosphatase [Mus musculus];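 active = activation factor of at least 2 at 20 µM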
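System: Mouse IAP enzyme | Also added: CDP-Star substrate | Dosing: Compounds dispensed in DMSO | Schedule: 30 min enzyme-substrate-compound incubation at room temperature | Technique: Chemiluminescence readout | Control set: DMSO-only wells and no-enzyme negative control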
bIAP act = bovine intestinal alkaline phosphatase activators, primary screen, biochemical, bovine IAP, CDP-star luminescence. alkaline phosphatase, intestinal [Bos taurus]. purified bovine IAP, 30 min; hits give high values; fold of DMSO-control signal, blank-subtracted. activation factor at 20 µM. 200,000 tested, 0.17% active;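 active = activation factor of 2 or more at 20 µM, a signal rise over negative controls twice the positive control's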
hIAP act = human IAP activators, primary screen, biochemical, luminescence, uHTS. Intestinal-type alkaline phosphatase (Homo sapiens), P09923. purified human IAP, CDP-Star luminescence, 30 min; hits give high values; 1 = vehicle-only enzyme, 0 = enzyme-free background. activation factor at 10 µM. 330,000 tested, 0.16% active;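 active = activation factor of the enzyme at least 2-fold when tested at 20 µM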
Target sequence (P09923 whole entry, looked up): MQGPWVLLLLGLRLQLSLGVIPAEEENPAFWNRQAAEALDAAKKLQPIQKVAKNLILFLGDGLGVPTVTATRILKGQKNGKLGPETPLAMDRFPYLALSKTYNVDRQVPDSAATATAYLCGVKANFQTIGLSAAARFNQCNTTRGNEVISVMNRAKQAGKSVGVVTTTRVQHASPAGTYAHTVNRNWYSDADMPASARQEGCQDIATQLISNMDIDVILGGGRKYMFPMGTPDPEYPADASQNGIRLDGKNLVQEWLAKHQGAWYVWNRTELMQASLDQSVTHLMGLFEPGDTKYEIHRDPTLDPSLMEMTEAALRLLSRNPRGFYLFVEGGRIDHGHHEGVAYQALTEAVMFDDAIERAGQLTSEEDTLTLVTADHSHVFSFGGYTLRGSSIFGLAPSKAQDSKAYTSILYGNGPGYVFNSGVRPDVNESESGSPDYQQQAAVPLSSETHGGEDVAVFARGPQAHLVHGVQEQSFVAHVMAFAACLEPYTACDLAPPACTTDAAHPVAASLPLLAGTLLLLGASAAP
mIAP inh = inhibitors of mouse IAP, primary screen, biochemical, luminescence, uHTS | intestinal alkaline phosphatase [Mus musculus] | purified mouse IAP, CDP-Star luminescence, 30 min | inhibition, % at 10 µM | 330,000 tested, 0.2% active;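 active = inhibition of at least 40% at 10 µM in the primary screen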
bIAP inh = bovine intestinal alkaline phosphatase inhibitors, primary screen, selectivity assay for TNAP inhibitor project, biochemical, bovine IAP, CDP-star luminescence. alkaline phosphatase, intestinal [Bos taurus]. purified bovine IAP, 30 min. inhibition, % at 20 µM. 190,000 tested, under 10 active;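 active = over 50% inhibition of intestinal alkaline phosphatase at 20 µM in the single-dose screen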
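System: purified bovine intestinal alkaline phosphatase (IAP) enzyme; Input: IAP diluted 1/65,000,000 in the well; Measured by: CDP-star luminescence signal; Compound dosing: 20 µM single dose; Incubation: 30 min reaction at room temperature.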
hIAP inh = human IAP inhibitors, primary screen, biochemical, luminescence, uHTS; purified IAP, CDP-Star luminescence, 30 min; inhibition, % at 10 µM; 330,000 tested, 0.12% active; AID 2544, 2010;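 active = inhibition reaching a set limit with compound at 10 µM in the primary screen, cut at about 35% in these data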
Each line names hits and unclear results; the compound was inactive in the other large screens. A selection: hits, their analogues and other compounds. The true share with any hit is near 0.77%.

O=C(Nc1ccc(Cl)c(Cl)c1)Nc1nc(-c2ccccc2)cs1	mIAP act 2.11
FC(F)(F)c1cccc(NC(=S)NCc2ccccc2)c1	mIAP act 2.2
COc1ccc(NC(=O)CN(C)C(=O)CN2C(=O)C3CCCCC3C2=O)cc1 (configuration not stated)	none (no result: bIAP act, bIAP inh)
Cc1csc2c(N3CCN(C(=O)Nc4ccc(Cl)c(Cl)c4)CC3)ncnc12	mIAP act 2.4 (no result: bIAP act, bIAP inh)
COC(=O)c1ccc(NC(=O)C2CC3CCC2C3)cc1 (configuration not stated)	none (no result: bIAP act, bIAP inh)
Cc1ccc(NC(=O)Nc2ccc(F)c(Cl)c2)cc1	mIAP act 2.9
COc1ccc(CCNC(=O)c2cc(-c3ccccc3)c(N3CCOCC3)s2)cc1OC	mIAP act 2.2 (no result: bIAP act, bIAP inh)
CCOC(=O)c1ccc(NC(=O)NC2CC3CCC(C2)N3Cc2nnnn2Cc2ccco2)cc1 (configuration not stated)	mIAP act 2.2
Cc1oc(-c2cc(Cl)cc(Cl)c2)cc1C(=O)NCCc1ccccc1	mIAP act 3.63
O=C(Nc1ccc(Cl)cc1)NC1(C(=O)NCCCN2CCOCC2)CCCCC1	bIAP act 2.8
CCCCC1(C)NC(=S)N2N1C(=S)NC2(C)CCCC (configuration not stated)	none (no result: bIAP act, bIAP inh)
Cc1noc(C)c1COC(=O)C1CCN(S(=O)(=O)c2c(Cl)cccc2Cl)CC1	none (no result: bIAP act, bIAP inh)
Cc1cc(C)cc(NC(=S)NCCN(C2CCCCC2)C2CCCC2)c1	mIAP act 2.1 (no result: bIAP inh)
COc1cc(Cl)c(C)cc1NC(=O)CSc1sc2c(O)cc(=O)[nH]c2c1C#N	none (no result: bIAP act, bIAP inh)
C[C@H](CO)N1C[C@H](C)[C@@H](CN(C)S(=O)(=O)c2ccccc2)Oc2ccc(NC(=O)Cc3ccccc3)cc2C1=O	none (no result: bIAP act, bIAP inh)
CCn1cc(CN2CCC(C(=O)Nc3cccc(-c4cccc(OC)c4)c3)CC2)cn1	none (no result: bIAP act, bIAP inh)
Cc1cccc(NC(=O)c2cn(-c3ccccc3)nc2-c2ccccc2)c1	mIAP act 2.6
S=C(Nc1ccc(Oc2ccc(NC(=S)NC3CCCCC3)cc2)cc1)NC1CCCCC1	mIAP act 2.4
CCc1cccc(N(C(=O)c2csnn2)C(C(=O)NC2CCCCC2)c2cccnc2)c1 (configuration not stated)	none (no result: bIAP act, bIAP inh)
FC(F)(F)Sc1ccc(NC(=S)NCc2ccccc2)cc1	mIAP act 2.3 (no result: bIAP act, bIAP inh)
CCOC(=O)c1c(NC(=O)CN2CCCCC2)sc2c1CCC(C=O)=C2Cl	mIAP inh 48.6
COC(=O)c1ccc(NC(=O)CNc2ccccc2)cc1	none
O=C(Nc1ccc(Br)cc1)Nc1ccccc1F	mIAP act 2.2
CC(Oc1ccccc1)C(=O)N1CCC2(CC1)CC(=O)c1ccccc1O2 (configuration not stated)	none (no result: bIAP act, bIAP inh)
CCOC(=O)/C(=N\Nc1ccc(Br)cc1)N1CC(C)OC(C)C1 (configuration not stated)	none (no result: bIAP act, bIAP inh)
CC(=O)c1ccc(N2CCN(CN3C(=O)CC4(CCCC4)C3=O)CC2)c(F)c1	none (no result: bIAP act, bIAP inh)
Cc1c(N2C(=O)/C(=C\c3ccccc3O)SC2=S)c(=O)n(-c2ccccc2)n1C	none (no result: bIAP act, bIAP inh)
CCOc1cc(/C=C2/N=C(C)C(C(=O)OC)=C2O)ccc1O	mIAP inh 42 (no result: bIAP inh)
O=C(NCCSCc1ccco1)Nc1cc(Cl)cc(Cl)c1	mIAP act 2.36 (no result: bIAP act, bIAP inh)
O=C(N/N=C/c1ccc(-c2ccccc2[N+](=O)[O-])o1)c1cncc(Br)c1	bIAP act 3.7
O=C(Nc1ccccc1)NC1(C(=O)N2CCN(C(=O)c3ccco3)CC2)CCCCC1	bIAP act 6.3
Cc1ccc(NC(=O)NCCSc2ccc(C)cc2)cc1	mIAP act 2.5
FC(F)Sc1ccc(NC(=S)NC2CCCC2)cc1	mIAP act 2.6
Cc1ccccc1NC(=S)N(C)Cc1cn(C)c2ccccc12	none
